According to ChEMBL document CHEMBL1142383, “Discovery of potent cholecystokinin-2 receptor antagonists: elucidation of key pharmacophore elements by X-ray crystallographic and NMR conformational analysis” (Bioorg Med Chem, 2008):

How the values were obtained:
[1] = molecular target: T1, Gastrin/cholecystokinin type B receptor (Homo sapiens, UniProt P32239); experiment: Displacement of [125I]CCK8S from human CCK2R
T1 sequence (P32239 whole entry): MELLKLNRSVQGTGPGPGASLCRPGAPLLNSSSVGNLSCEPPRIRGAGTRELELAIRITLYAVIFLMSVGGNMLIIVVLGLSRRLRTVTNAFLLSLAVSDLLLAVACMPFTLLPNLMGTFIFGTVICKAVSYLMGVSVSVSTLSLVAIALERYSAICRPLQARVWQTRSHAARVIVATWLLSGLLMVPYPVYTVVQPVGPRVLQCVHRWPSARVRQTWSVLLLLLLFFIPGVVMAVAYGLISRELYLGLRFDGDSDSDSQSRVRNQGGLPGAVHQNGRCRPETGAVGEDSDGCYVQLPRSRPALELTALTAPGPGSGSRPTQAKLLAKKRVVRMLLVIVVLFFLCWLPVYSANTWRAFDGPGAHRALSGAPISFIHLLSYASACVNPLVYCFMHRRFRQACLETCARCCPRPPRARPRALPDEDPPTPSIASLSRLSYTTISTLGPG
Method in brief: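 Radioligand competition binding at human CCK-2R against [125I]-CCK-8S. The pIC50 is the concentration displacing 50% of tracer binding, converted to pKi by the Cheng–Prusoff method.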

[2] = molecular target: T2, Cholecystokinin receptor type A (Homo sapiens, UniProt P32238); experiment: Displacement of [125I]CCK8S from human CCK1R
T2 sequence (P32238 whole entry): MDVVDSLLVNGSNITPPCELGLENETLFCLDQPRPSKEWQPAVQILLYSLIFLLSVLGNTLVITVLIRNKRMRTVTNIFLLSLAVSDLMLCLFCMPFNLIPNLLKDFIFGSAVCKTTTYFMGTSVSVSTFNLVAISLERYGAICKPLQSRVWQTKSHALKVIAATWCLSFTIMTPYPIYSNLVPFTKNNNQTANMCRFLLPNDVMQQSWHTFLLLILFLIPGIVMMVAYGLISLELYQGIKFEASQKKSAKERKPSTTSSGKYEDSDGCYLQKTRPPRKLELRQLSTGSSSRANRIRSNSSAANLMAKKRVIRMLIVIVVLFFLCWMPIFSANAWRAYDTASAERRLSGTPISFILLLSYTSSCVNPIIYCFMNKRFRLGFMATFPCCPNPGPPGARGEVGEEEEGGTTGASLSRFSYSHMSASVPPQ

[3] = Clearance in rat at 2 umol/kg, iv; format: ADME, organism-based; details: in vivo
Method in brief: (§1)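 Rat pharmacokinetics after an intravenous dose of […]. Clearance and half-life were derived from the iv dosing.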

[4] = Bioavailability in rat at 2 umol/kg, po; format: ADME, organism-based; details: in vivo
Method in brief: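 Rat oral dosing at […]. Bioavailability is reported as relative fraction absorbed (%F) from the po dose.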

[5] = Half life in rat at 2 umol/kg, iv; format: ADME, organism-based; details: in vivo; method in brief: as §1
[6] = Metabolic stability in human liver microsome assessed as compound remaining after 30 mins; format: ADME; details: liver microsomes, read-out: Stability
Method in brief: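 Incubation for 30 min with pooled human liver microsome preparations (n = 20). Stability is expressed as percent of parent remaining.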

Ki [1] [µM]	Ki [2] [µM]	clearance [3] [mL/min/kg]	bioavailability [4] [%]	half-life [5] [min]	remaining at 0.5 h [6] [%]	SMILES
1.58	> 10	–	–	–	–	O=C(c1ccc(Br)cc1NS(=O)(=O)c1cccc2[nH]cnc12)N1CCCCC1
2	> 10	–	–	–	–	Cn1nnc2c(S(=O)(=O)Nc3cc(Br)ccc3C(=O)N3CCCCC3)cccc21
0.0794	> 10	–	–	–	–	O=C(c1ccc(Br)cc1NS(=O)(=O)c1cccc2scnc12)N1CCCCC1
0.794	> 10	–	–	–	–	Cn1nc2cccc(S(=O)(=O)Nc3cc(Br)ccc3C(=O)N3CCCCC3)c2n1
–	> 10	13.8	50	20.4	21	O=C(c1ccc(Br)cc1NS(=O)(=O)c1cccc2nccnc12)N1CCCCC1
0.501	> 10	–	–	–	–	O=C(NCc1ccc(Cl)cc1)c1ccc(Br)cc1NS(=O)(=O)c1cccc2nsnc12
3.16	> 10	–	–	–	–	O=C(c1ccc(Br)cc1NS(=O)(=O)c1ccc2ncsc2c1)N1CCCCC1
0.794	> 10	–	–	–	–	O=C(c1ccc(Br)cc1NS(=O)(=O)c1cccc2ncsc12)N1CCCCC1
5.01	> 10	–	–	–	–	Cc1nc2cccc(S(=O)(=O)Nc3cc(Br)ccc3C(=O)N3CCCCC3)c2s1
> 10	> 10	–	–	–	–	Cn1nc2ccc(S(=O)(=O)Nc3cc(Br)ccc3C(=O)N3CCCCC3)cc2n1
